APJ antagonist = blocks the human apelin receptor APJ; P35414; CHO-K1 APJ beta-arrestin complementation, luminescence; inhibition, % at 20 µM; 330,000 compounds, 0.32% hits; AID 2521;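 active = inhibition above about 40% at 20 µM, limit read from the data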;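 note: cells challenged with 10 nM apelin-13 agonist together with compound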
CCR6 antag = antagonists of human CCR6 receptor; P51684; CHO-K1 CCR6 PathHunter beta-arrestin, luminescence, CCL20-stimulated; inhibition, % at 20 µM; 340,000 compounds, 0.49% hits; AID 493098;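 active = compounds whose inhibition of the agonist-driven luminescence signal at 20 µM reaches about 50%, limit read from the data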;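 note: cells stimulated with CCL20 at 14 nM final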
EBI2 block = antagonists of human EBI2 receptor. P32249. EBI2 beta-arrestin recruitment, luminescence, 7a,25-OHC stimulated. inhibition, % at 5 µM. 360,000 compounds, 0.81% hits. AID 651636; in the data active = inhibition above about 38%;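 note: enzyme fragment complementation signal reports receptor beta-arrestin coupling in cells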
Target sequence (P32249 whole entry, looked up, the tested form may be a part): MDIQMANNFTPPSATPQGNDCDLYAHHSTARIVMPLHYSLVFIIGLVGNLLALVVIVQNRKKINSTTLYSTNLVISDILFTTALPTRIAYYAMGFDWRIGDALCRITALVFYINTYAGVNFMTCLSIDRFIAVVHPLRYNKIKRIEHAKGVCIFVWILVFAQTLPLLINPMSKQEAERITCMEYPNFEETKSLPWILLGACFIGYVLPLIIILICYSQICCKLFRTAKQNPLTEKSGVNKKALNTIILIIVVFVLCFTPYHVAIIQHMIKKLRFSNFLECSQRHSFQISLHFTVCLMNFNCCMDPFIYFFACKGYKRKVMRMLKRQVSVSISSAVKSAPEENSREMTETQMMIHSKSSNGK
APJ agonist = agonists of human APJ apelin receptor | P35414 | CHO-K1 APJ PathHunter beta-arrestin, luminescence; 0% DMSO wells, 100% apelin | activation, % at 20 µM | 330,000 compounds, 0.11% hits;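 active = activation more than six SD over the plate average, tested at 20 µM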
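Test system: CHO-K1 APJ beta-arrestin complementation cell line | Compound: Single test compound dose, 20 µM final, 1% DMSO | Incubation: Compound 90 min 25 °C, reagent 1 h | Measured by: beta-gal luminescence | Read-out basis: APJ–arrestin association signal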
CXCR6 inh = blocks human CXCR6 beta-arrestin recruitment; O00574; CHO-K1 PathHunter CXCR6 beta-arrestin, luminescence; inhibition, % at 20 µM; 360,000 compounds, 0.36% hits; AID 602244; in the data active = inhibition above about 34%, passing the limit was not always enough;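 note: antagonist mode with CXCL16 agonist at 10 nM final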
EBI2 antag conf = confirmation of human EBI2 receptor antagonists. shares compounds with EBI2 block. EBI2 beta-arrestin luminescence, 7a,25-OHC antagonism. inhibition, % at 5 µM. 2,400 compounds, 29% hits. AID 651997;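 active = inhibition of at least 50%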
EBI2 ag = EBI2 agonism counter-screen; EBI2-expressing cells, agonist mode, luminescence, 60 min; 0% vehicle, 100% 7α,25-dihydroxycholesterol control; activation, % at 5 µM; 2,400 tested, under 10 active; shares compounds with EBI2 block; AID 652000;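 active = activation of at least 50%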
bGal counter = counter-screen for EBI2 antagonists: E. coli beta-galactosidase inhibition; shares compounds with EBI2 block; purified beta-galactosidase, luminescent Galacton Star, 15 min; inhibition, % at 5 µM; 2,400 compounds, 1% hits;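 active = replicate-average signal at least 3 plate SD below neutral wells, shown as high inhibition, flagging enzyme-inhibiting false positives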;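 note: higher means stronger loss of beta-gal luminescence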
Each line names hits and unclear results; the compound was inactive in the other large screens (follow-up assays come after a bar, where shown). Only some compounds are listed: those with a hit (about 1.5% of all), similar ones and a draw of the others.

O=C(NCc1ccc(Cl)cc1)C1CCN(S(=O)(=O)c2cc([N+](=O)[O-])ccc2Cl)CC1	EBI2 block 47.3 | EBI2 antag conf inactive | EBI2 ag inactive | bGal counter inactive
CCCNC(=O)OC1CC2CC1[C@H]1CCCCN1C2=O (some centres not stated)	none (no result: APJ antagonist, CCR6 antag, APJ agonist)
COc1ccc(CN2CCN(C(=O)c3cccc4ccccc34)CC2)c(OC)c1OC	none
CC1(C)CC(=O)C=C(c2ccc(COC(=O)C(c3ccccc3)c3ccccc3)cc2)C1=O	none (no result: APJ antagonist, CCR6 antag, APJ agonist)
CCC(=O)NC(=S)Nc1ccc(N2CCN(C(=O)c3ccc(Cl)cc3)CC2)cc1	EBI2 block 42.9 | EBI2 antag conf inactive | EBI2 ag inactive | bGal counter inactive
COc1ccc(C(=O)N2CCC(C)(C(=O)NS(=O)(=O)C3CC3)C2)cc1 (configuration not stated)	none (no result: APJ antagonist, CCR6 antag, APJ agonist)
Cc1cc(OCC(=O)N(C)C2CCCCC2)cc(C)c1Cl	EBI2 block 79.2 | EBI2 antag conf inactive | EBI2 ag inactive | bGal counter inactive
CCOC(=O)C1=C(C)Nc2sc(C(=O)c3ccc(F)cc3)c(N)c2C1c1ccc(C(=O)OC)cc1 (configuration not stated)	EBI2 block 37 | EBI2 antag conf inactive | EBI2 ag inactive | bGal counter inactive
C#CCNc1cc(-c2ccccc2)nc2ncnn12	none
CC1C(=O)N(Cc2cn(Cc3ccco3)nn2)CCS(=O)(=O)N1Cc1ccc(-c2cccc(N(C)C)c2)cc1 (configuration not stated)	none (no result: APJ antagonist, CCR6 antag, APJ agonist)
O=C(COc1ccccc1)Nc1ccccc1N1CCCCC1	EBI2 block 45.3 | EBI2 antag conf inactive | EBI2 ag inactive | bGal counter inactive
COc1ccc(Cc2c(-c3ccccc3)nc3ccc(Br)cn23)c(C)c1	none (no result: APJ antagonist, CCR6 antag, APJ agonist)
S=C(NCCc1ccccc1)N1CCN(C(c2ccccc2)c2ccccc2)CC1	EBI2 block 54 | EBI2 antag conf inactive | EBI2 ag inactive | bGal counter inactive
COC(=O)CCCn1cc(CN2CC(N3CCN(C4CCN(C)CC4)CC3)CS2(=O)=O)nn1 (configuration not stated)	none (no result: APJ antagonist, CCR6 antag, APJ agonist)
O=C(/C=C/c1ccc([N+](=O)[O-])cc1)N1CCN(c2ccccc2F)CC1	EBI2 block 68 | EBI2 antag conf inactive | EBI2 ag inactive | bGal counter inactive
CN1CCN(NC(=O)/C=C/c2ccc(Br)cc2)CC1	EBI2 block 78 | EBI2 antag conf inactive | EBI2 ag inactive | bGal counter inactive
CN(C)CCN1CCN(C2CN(CCc3ccccc3)S(=O)(=O)C2)CC1 (configuration not stated)	none (no result: APJ antagonist, CCR6 antag, APJ agonist)
CC1(c2nc3ccccc3[nH]2)CCC2=Nc3ccccc3CN21 (configuration not stated)	none (no result: APJ antagonist, CCR6 antag, APJ agonist)
CCCCCSc1nncc(=O)[nH]1	none
CNC(=O)c1ccc(Nc2nnc(-c3ccc(O)cc3)c3ccccc23)cc1	none
CCC(=O)N1CCCC(C)(C(=O)NS(=O)(=O)c2ccccc2Cl)C1 (configuration not stated)	none (no result: APJ antagonist, CCR6 antag, APJ agonist)
CCCCn1c2ccc(F)cc2c2nnc(SCCN3CCCCC3)nc21	EBI2 block 57.5 | EBI2 antag conf inactive | EBI2 ag inactive | bGal counter inactive
CC(C)(C)S(=O)N1Cc2cc(C(=O)NCc3ccc4c(c3)OCO4)nc(-c3cccc(-c4ccccc4)c3)c2[C@@H]1CCO (some centres not stated)	EBI2 block 46 (no result: APJ antagonist, CCR6 antag, APJ agonist) | EBI2 antag conf inactive | EBI2 ag inactive | bGal counter inactive
CCOc1cccc(-c2cnc3cccnn23)c1	none (no result: APJ antagonist, CCR6 antag, APJ agonist)
COc1cc2cc(C(c3nnnn3C3CCCC3)N3CCCCC3)c(=O)[nH]c2cc1OC (configuration not stated)	none
O=[N+]([O-])c1ccc(NCCCO)c(S(=O)(=O)N2CCOCC2)c1	none
CCOC(=O)Cc1csc(NC(=O)/C=C/c2ccc(OC)cc2)n1	EBI2 block 46 | EBI2 antag conf inactive | EBI2 ag inactive | bGal counter inactive
CCOc1ccc(S(=O)(=O)N2CCN(C(=O)c3cc4ccccc4o3)CC2)cc1	EBI2 block 85.9 | EBI2 antag conf 56.5 | EBI2 ag inactive | bGal counter inactive

Screening data deposited in PubChem by Sanford-Burnham Center for Chemical Genomics.
